From ChEMBL document CHEMBL3392981, “Synthesis and pharmacological evaluation of dual acting ligands targeting the adenosine A2A and dopamine D2 receptors for the potential treatment of Parkinson's disease” (J Med Chem, 2015)

What was measured:
Adenosine receptor A2a = Adenosine receptor A2a (Homo sapiens, UniProt P29274); assay: Inhibition of human adenosine A2A receptor expressed in FlpIn-CHO cells assessed as inhibition of NECA-induced cAMP accumulation incubated for 30 mins by fluorescence assay; assay type: functional, cell-based
D(2) dopamine receptor [1] = molecular target: T1, D(2) dopamine receptor (Homo sapiens, UniProt P14416); assay: Agonist activity at human dopamine D2L receptor expressed in CHO cell membranes incubated for 1 hr by [35S]GTPgammaS binding assay; assay type: functional; conditions: for pEC50: cho
D(2) dopamine receptor [2] = molecular target: T1, D(2) dopamine receptor; assay: Agonist activity at human dopamine D2L receptor expressed in CHO cell membranes incubated for 1 hr by [35S]GTPgammaS binding assay relative to 100 uM quinelorane; assay type: functional
[3] = Blood-brain partition ratio in Wistar Han rat at 5 uM incubated for 4 hrs by dialysis and LC-MS/MS method; assay type: ADME, tissue-based; conditions: in vitro
How it was run: (§1)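 Blood and brain tissue were taken from Wistar Han rat and tested in vitro. Percent fraction unbound was determined in each matrix (undiluted Fu). The brain:blood partition ratio (Kbb) was derived as an in vitro predictor of CNS penetration. Runs were in triplicate, and values are reported as mean ± SD.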

[4] = Fraction unbound in Wistar Han rat blood at 5 uM incubated for 4 hrs by dialysis and LC-MS/MS method; assay type: ADME, tissue-based; how it was run: as §1
[5] = Fraction unbound in Wistar Han rat brain at 5 uM incubated for 4 hrs by dialysis and LC-MS/MS method; assay type: ADME, tissue-based; how it was run: as §1

T1 sequence (P14416 whole entry): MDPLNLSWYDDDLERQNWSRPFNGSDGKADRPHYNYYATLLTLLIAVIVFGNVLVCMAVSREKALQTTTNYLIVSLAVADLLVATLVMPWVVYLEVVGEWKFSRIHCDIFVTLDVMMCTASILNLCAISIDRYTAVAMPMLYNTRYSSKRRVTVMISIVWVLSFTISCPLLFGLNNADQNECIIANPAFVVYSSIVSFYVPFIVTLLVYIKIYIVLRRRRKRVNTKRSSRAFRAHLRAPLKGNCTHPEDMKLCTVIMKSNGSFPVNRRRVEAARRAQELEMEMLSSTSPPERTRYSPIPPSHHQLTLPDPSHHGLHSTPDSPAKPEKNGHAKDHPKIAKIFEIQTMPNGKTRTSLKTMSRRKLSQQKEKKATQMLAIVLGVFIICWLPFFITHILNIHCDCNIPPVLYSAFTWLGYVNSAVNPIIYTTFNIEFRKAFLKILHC
Adenosine receptor A2a, sequence (P29274 whole entry): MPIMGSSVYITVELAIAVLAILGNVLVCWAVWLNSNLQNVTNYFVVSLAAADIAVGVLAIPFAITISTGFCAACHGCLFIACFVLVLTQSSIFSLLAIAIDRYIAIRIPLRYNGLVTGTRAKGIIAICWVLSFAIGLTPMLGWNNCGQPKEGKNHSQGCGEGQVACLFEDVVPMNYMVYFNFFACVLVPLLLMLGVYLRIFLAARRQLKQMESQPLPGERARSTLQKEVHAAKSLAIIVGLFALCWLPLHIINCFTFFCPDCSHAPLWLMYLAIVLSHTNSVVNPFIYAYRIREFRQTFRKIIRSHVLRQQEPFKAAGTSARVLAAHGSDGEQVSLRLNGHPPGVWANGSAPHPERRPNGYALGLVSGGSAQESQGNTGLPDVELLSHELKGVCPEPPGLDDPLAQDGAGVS

Row | SMILES | IC50 (Adenosine receptor A2a; read-out: IC50) [nM] | IC50 (Adenosine receptor A2a; read-out: pIC50 (converted)) [nM] | EC50 (D(2) dopamine receptor [1]) [nM] | Emax (D(2) dopamine receptor [2]) [%] | pEC50 (D(2) dopamine receptor [1]) | Kbb [3] | fraction unbound at 4 h, 5 µM [4] | fraction unbound at 4 h, 5 µM [5]
1 | CCCN(CCCNC(=O)CCCOc1ccc(CCNc2nc(N)n3nc(-c4ccco4)nc3n2)cc1)CCc1cccc2c1CC(=O)N2 | 18 | 18.2 | 204 | 95 | – | – | – | –
2 | CC(C)(C)OC(=O)N1CCC(Nc2nc(N)n3nc(-c4ccco4)nc3n2)CC1 | 1740 | 1740 | – | – | – | – | – | –
3 | CCCN1CCC[C@@H]2Cc3nc(N)ncc3C[C@H]21 [QUINELORANE] | – | – | – | – | 7.35 | – | – | –
4 | O=C(O)C(F)(F)F.O=C1Cc2c(CCN3CCCNCC3)cccc2N1 | – | – | > 100000 | – | < 4 | – | – | –
5 | Nc1nc(N2CCCN(CCc3cccc4c3CC(=O)N4)CC2)nc2nc(-c3ccco3)nn12.O=C(O)C(F)(F)F | 1480 | 1480 | > 100000 | – | < 4 | – | – | –
6 | Nc1nc(NC2CCN(CCc3cccc4c3CC(=O)N4)CC2)nc2nc(-c3ccco3)nn12 | 1510 | 1510 | > 100000 | – | < 4 | – | – | –
7 | CCCN(CCCNC(=O)CCCCCCCCCCCNC(=O)CCCOc1ccc(CCNc2nc(N)n3nc(-c4ccco4)nc3n2)cc1)CCc1cccc2c1CC(=O)N2 | 1070 | 1070 | 1400 | 38 | – | – | – | –
8 | CCCN(CCc1cccc2c1CC(=O)N2)c1nc(N)n2nc(-c3ccco3)nc2n1 | 32 | 32.4 | > 100000 | – | < 4 | – | – | –
9 | CN(CCCNc1nc(N)n2nc(-c3ccco3)nc2n1)CCc1cccc2c1CC(=O)N2 | 1120 | 1120 | 389 | 77 | – | – | – | –
10 | CCCN(CCCNc1nc(Oc2ccc(CCNc3nc(N)n4nc(-c5ccco5)nc4n3)cc2)nc(N2CCOCC2)n1)CCc1cccc2c1CC(=O)N2.O=CO | 120 | 120 | 311 | 65 | – | 3.64 | 0.0222 | 0.0061
11 | CC(C)(C)OC(=O)N1CCN(CCc2cccc3c2CC(=O)N3)CC1 | – | – | > 100000 | – | < 4 | – | – | –
12 | CCCN(CCCCCCNc1nc(N)n2nc(-c3ccco3)nc2n1)CCc1cccc2c1CC(=O)N2 | 1780 | 1780 | 38 | 77 | – | – | – | –

Continued, values first:

Row | IC50 (Adenosine receptor A2a; read-out: IC50) [nM] | IC50 (Adenosine receptor A2a; read-out: pIC50 (converted)) [nM] | EC50 (D(2) dopamine receptor [1]) [nM] | Emax (D(2) dopamine receptor [2]) [%] | pEC50 (D(2) dopamine receptor [1]) | Kbb [3] | fraction unbound at 4 h, 5 µM [4] | fraction unbound at 4 h, 5 µM [5] | SMILES
13 | 41 | 40.7 | 501 | 77 | – | – | – | – | CCCN(CCCNC(=O)CCCCCCCNC(=O)CCCOc1ccc(CCNc2nc(N)n3nc(-c4ccco4)nc3n2)cc1)CCc1cccc2c1CC(=O)N2
14 | – | – | > 100000 | – | < 4 | – | – | – | CC(C)(C)OC(=O)N1CCCN(CCc2cccc3c2CC(=O)N3)CC1
15 | 63 | 63.1 | 148 | 88 | – | – | – | – | CCCN(CCCNC(=O)COc1ccc(CCNc2nc(N)n3nc(-c4ccco4)nc3n2)cc1)CCc1cccc2c1CC(=O)N2
16 | – | – | > 100000 | – | < 4 | 0.76 | 0.0647 | 0.0849 | Nc1nc(NCCc2ccc(O)cc2)nc2nc(-c3ccco3)nn12 [ZM-241385]
17 | 35 | 35.5 | 484 | 79 | – | – | – | – | CCCN(CCCNC(=O)CCCC(=O)Oc1ccc(CCNc2nc(N)n3nc(-c4ccco4)nc3n2)cc1)CCc1cccc2c1CC(=O)N2
18 | 912 | 912 | 88 | 89 | – | 1.29 | 0.198 | 0.153 | CCCN(CCCNc1nc(N)n2nc(-c3ccco3)nc2n1)CCc1cccc2c1CC(=O)N2
19 | 135 | 135 | > 100000 | – | < 4 | – | – | – | Nc1nc(NCCc2ccc(Oc3nc(Cl)nc(N4CCOCC4)n3)cc2)nc2nc(-c3ccco3)nn12
20 | > 100000 | – | 114 | 66 | – | – | – | – | CCCN(CCCNC(=O)CCCCCCCCCCCNC(=O)OC(C)(C)C)CCc1cccc2c1CC(=O)N2
21 | – | – | > 100000 | – | < 4 | – | – | – | O=C1Cc2c(CCN3CCNCC3)cccc2N1
22 | 437 | 437 | > 100000 | – | < 4 | – | – | – | COC(=O)CCCCCCCCCCCNC(=O)CCCOc1ccc(CCNc2nc(N)n3nc(-c4ccco4)nc3n2)cc1
23 | 110 | 110 | 785 | 68 | – | – | – | – | CCCN(CCCNC(=O)CCCNC(=O)CCCOc1ccc(CCNc2nc(N)n3nc(-c4ccco4)nc3n2)cc1)CCc1cccc2c1CC(=O)N2
24 | – | – | > 100000 | – | < 4 | – | – | – | NC1CCN(CCc2cccc3c2CC(=O)N3)CC1
25 | 59 | 58.9 | > 100000 | – | < 4 | 1.07 | 0.0605 | 0.0563 | Nc1nc(N2CCN(CCc3cccc4c3CC(=O)N4)CC2)nc2nc(-c3ccco3)nn12
26 | – | – | > 100000 | – | < 4 | – | – | – | CC(C)(C)OC(=O)NC1CCN(CCc2cccc3c2CC(=O)N3)CC1
